Kir21 inh: inhibitors of mouse Kir2.1 inward-rectifier potassium channel. B-score at 10 µM. AID 1672, 2009. 310,000 compounds, 0.85% hits. HEK293-Kir2.1, FluxOR thallium flux fluorescence; active compounds read low. Inward rectifier potassium channel 2 (Mus musculus), P35561;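 active means fluorescence ratio B-score at or below minus 3 SD of library scores, with starting-brightness B-score within 2 SD, cut at about -4.2 in these data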;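 further: channel flux triggered by added potassium and thallium sulfate stimulus; B-score of peak minus minimum fluorescence over baseline after thallium stimulus; more negative B-score means stronger Kir2.1 block with less thallium influx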
KCNQ1 act: potentiators or activators of KCNQ1 channel, primary screen, cell-based, thallium flux, high-throughput. Potassium voltage-gated channel subfamily KQT member 1 (Homo sapiens), P51787. CHO-K1 KCNQ1, thallium flux FluxOR fluorescence; active compounds read high. B-score at 10 µM. 310,000 compounds, 0.35% hits;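 active means fluorescence ratio B-score, a plate-corrected score, at least three library SD, with initial intensity B-score within 5 SD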
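Medium – assay buffer, equal DMSO in all wells · Material – CHO-K1 cell line with stable KCNQ1 potassium channel expression · Signal – kinetic FluxOR thallium fluorescence, 10-s 1-Hz baseline, 110-s post-stimulus read · Compound – single concentration per compound, DMSO matched to controls · Schedule – 37 °C overnight plating, 90-min dark dye load, 20-min compound pretreatment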
KCNQ1 inh: inhibitors of human KCNQ1 channel, primary screen, cell-based, thallium flux, high-throughput | B-score at 10 µM | CHO-K1 KCNQ1, FluxOR thallium flux fluorescence; active compounds read high | Potassium voltage-gated channel subfamily KQT member 1 (Homo sapiens), P51787 | 310,000 compounds, 1.3% hits;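 active means compounds whose thallium flux B-score, printed positive for inhibition, exceeds three library SD while starting fluorescence stays within three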;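 further: channel opened by potassium depolarization with thallium stimulus after 20 min compound exposure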
hERG protect: hERG rescue from dofetilide block, primary screen, cell-based, CHO-hERG, FluxOR thallium flux, dofetilide IC70 | Voltage-gated inwardly rectifying potassium channel KCNH2 (Homo sapiens), Q12809 | dofetilide IC70 present | activation (rescue from dofetilide block), less the hit threshold, % at 10 µM | 310,000 compounds, 0.51% hits | AID 1511, 2009;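 active means activation above the mean of controls blocked by dofetilide plus 5 SD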;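 further: thallium influx through hERG after potassium depolarization seen as dye fluorescence rise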
KCNK9 block: KCNK9 potassium channel inhibitors, primary screen, HEK293 cells, thallium flux. FluxOR thallium flux fluorescence; active compounds read low. B-score at 10 µM. Potassium channel subfamily K member 9 (Homo sapiens), Q9NPC2. 310,000 compounds, 1.2% hits;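 active means ratio B-score over 3 SD below the library mean, with starting fluorescence within 5 SD of its mean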;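 further: negative B-score means less thallium flux so channel inhibition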
Target sequence (Q9NPC2 whole entry, looked up): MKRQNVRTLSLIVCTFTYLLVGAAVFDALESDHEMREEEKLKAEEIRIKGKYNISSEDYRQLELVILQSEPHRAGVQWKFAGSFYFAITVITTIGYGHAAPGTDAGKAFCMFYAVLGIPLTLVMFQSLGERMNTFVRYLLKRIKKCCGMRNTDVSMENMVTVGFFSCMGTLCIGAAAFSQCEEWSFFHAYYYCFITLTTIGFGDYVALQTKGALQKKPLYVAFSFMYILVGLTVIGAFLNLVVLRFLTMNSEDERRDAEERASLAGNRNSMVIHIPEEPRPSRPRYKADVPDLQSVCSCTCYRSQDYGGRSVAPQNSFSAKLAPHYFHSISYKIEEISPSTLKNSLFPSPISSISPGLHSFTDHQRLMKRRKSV
KCNK3 inh: human KCNK3 channel inhibitors, primary screen, CHO cells, FluxOR thallium flux, B-score; B-score at 10 µM; 340,000 compounds, 0.84% hits; FluxOR fluorescence; active compounds read low;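 active means B-score under library mean minus 4 SD, starting fluorescence ratio at most library mean plus 5 SD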;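 further: more negative B-score means stronger inhibition of thallium flux through KCNK3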
Target sequence (O14649 whole entry, looked up): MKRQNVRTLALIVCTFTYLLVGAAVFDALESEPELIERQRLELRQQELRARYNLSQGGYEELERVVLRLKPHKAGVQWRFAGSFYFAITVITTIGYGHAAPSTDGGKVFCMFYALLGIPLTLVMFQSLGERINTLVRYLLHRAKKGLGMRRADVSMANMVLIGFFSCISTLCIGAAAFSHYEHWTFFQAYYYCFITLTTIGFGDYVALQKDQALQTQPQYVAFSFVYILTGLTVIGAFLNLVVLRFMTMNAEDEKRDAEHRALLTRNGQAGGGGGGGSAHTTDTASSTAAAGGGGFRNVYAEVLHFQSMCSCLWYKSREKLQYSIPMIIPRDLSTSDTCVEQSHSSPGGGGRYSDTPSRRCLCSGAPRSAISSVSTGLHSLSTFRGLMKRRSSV
KCNQ1 block val: KCNQ1 potassium channel inhibitors, confirmation, cell-based, Tl flux, duplicate. shares compounds with KCNQ1 inh. KCNQ1 cell line, FluxOR thallium flux fluorescence. inhibition, % at 10 µM. 1,600 compounds, 93% hits. AID 588353, 2011;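 active means primary screen active, with duplicate mean exceeding buffer control mean plus 3 SD of buffer wells, cut at about 28% in these data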;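 further: 0% = buffer control ratio and 100% = XE991 inhibitor control ratio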
CHO KCNQ1 ctr: thallium flux effects in parental CHO cells, counter-screen for KCNQ1 inhibitor project, cell-based, Tl flux. shares compounds with KCNQ1 inh. parental CHO-K1, FluxOR thallium flux fluorescence ratio; active compounds read low; zero means no signal rise above baseline. fluorescence ratio (Tl flux) at 10 µM. 1,600 compounds, 21% hits. AID 588366, 2011;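 active means mean of duplicate thallium-flux fluorescence ratios in parental host cells more than 5 SD below the buffer control mean, cut at about 0.38 in these data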;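 further: ratio is peak minus minimum fluorescence divided by baseline fluorescence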
KCNQ1 ephys val: KCNQ1 channel inhibitors, confirmation, orthogonal assay, cell-based, automated electrophysiology; KCNQ1-CHO cells, automated patch clamp current; shares compounds with KCNQ1 inh; 490 compounds, 20% hits; calls only at 10 µM;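 active means KCNQ1 current drop exceeding 3 SD of negative control wells, seen in both duplicate runs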;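 further: steady state current during a 2 s step from -80 to +40 mV; negative values mean current inhibition and positive values mean potentiation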
KCNQ2 inh: KCNQ2 channel inhibition, selectivity assay for KCNQ1 inhibitor project, cell-based. shares compounds with KCNQ1 inh. KCNQ2 cells, FluxOR thallium flux fluorescence. inhibition, % at 10 µM. 1,600 compounds, 71% hits. AID 651746, 2012;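 active means mean percent inhibition of the KCNQ2 thallium signal more than 5 SD above the buffer-only control wells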;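 further: KCNQ2 expressed in CHO cells; 0% = buffer control wells and 100% = XE-991 inhibitor control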
KCNQ1 KCNE1 spec: KCNQ1/KCNE1 channel inhibition, selectivity assay for KCNQ1 inhibitor project, CHO-K1 cells, thallium flux, FluxOR; shares compounds with KCNQ1 inh; FluxOR thallium flux fluorescence; inhibition, % at 10 µM; 1,600 compounds, 77% hits; AID 652147, 2013;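 active means mean percent inhibition of duplicate wells above the buffer-only control mean plus 3 SD of those controls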;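 further: 0% = buffer only wells and 100% = XE-991 inhibitor control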
The depositor's hits bear a star. Sampled rows, rich in hits. Any-hit rate of the full collection: about 3.7%.

Results for O=C(c1ccc(NC(=S)Nc2ccc(Cl)c(Cl)c2)cc1)N1CCCC1 ?
Kir21 inh: -0.88; KCNQ1 act: inactive; KCNQ1 inh: 9*; hERG protect: -15.2; KCNK9 block: inactive; KCNK3 inh: inactive; KCNQ1 block val: 36.0*; CHO KCNQ1 ctr: 0.499; KCNQ2 inh: inactive; KCNQ1 KCNE1 spec: inactive

How did Cc1cc(C)c(N2CCN(S(=O)(=O)N3CCCCCC3)CC2)c(C)c1 do in these assays?
Kir21 inh: -0.51; KCNQ1 act: inactive; KCNQ1 inh: 7*; hERG protect: -12.6; KCNK9 block: inactive; KCNK3 inh: inactive; KCNQ1 block val: 125.5*; CHO KCNQ1 ctr: 0.444; KCNQ2 inh: 115.3%*; KCNQ1 KCNE1 spec: 118.0%*

What do the screens show for `N#Cc1ccccc1NC(=O)COC(=O)/C=C/c1ccc(S(=O)(=O)N2CCOCC2)cc1`?
KCNK3 inh: inactive

How did COC(=O)Cc1csc(Nc2ccccc2)n1 do in these assays?
Kir21 inh: 0.01; KCNQ1 act: inactive; KCNQ1 inh: inactive; hERG protect: -2.8; KCNK9 block: inactive; KCNK3 inh: inactive

Results for Cc1csc2c(N3CCN(C(=O)Nc4ccc(Cl)c(Cl)c4)CC3)ncnc12 ?
Kir21 inh: 3.16; KCNQ1 act: inactive; KCNQ1 inh: 11*; hERG protect: -7.0; KCNK9 block: inactive; KCNK3 inh: inactive; KCNQ1 block val: 159.5*; CHO KCNQ1 ctr: 0.36*; KCNQ2 inh: 90.0%*; KCNQ1 KCNE1 spec: active

How did COc1ccc(NC(=S)Nc2cccc(C(F)(F)F)c2)c(C)c1 do in these assays?
Kir21 inh: 0; KCNQ1 act: inactive; KCNQ1 inh: 8*; hERG protect: -4.6; KCNK9 block: inactive; KCNK3 inh: inactive; KCNQ1 block val: 99.0*; CHO KCNQ1 ctr: 0.494; KCNQ1 ephys val: inactive; KCNQ2 inh: 100.3%*; KCNQ1 KCNE1 spec: 60.0%*

How did COc1ccccc1N1CCN(C(=O)CCSCc2ccccc2F)CC1 do in these assays?
Kir21 inh: -0.23; KCNQ1 act: inactive; KCNQ1 inh: inactive; hERG protect: -24.2; KCNK9 block: inactive; KCNK3 inh: inactive

Results for COc1ccccc1C(=O)NCC(=O)NCCCN1CCOCC1 ?
KCNK3 inh: inactive

How did Cc1ccccc1NC(=O)Nc1ccc(C(F)(F)F)cc1 do in these assays?
Kir21 inh: 0.56; KCNQ1 act: inactive; KCNQ1 inh: 6*; hERG protect: -4.7; KCNK9 block: inactive; KCNK3 inh: inactive; KCNQ1 block val: 133.5*; CHO KCNQ1 ctr: 0.546; KCNQ1 ephys val: inactive; KCNQ2 inh: 100.7%*; KCNQ1 KCNE1 spec: inactive

Results for Cc1nc2ccccc2c2c1C(=O)N(C(C)C)C2=O ?
Kir21 inh: 0.05; KCNQ1 act: inactive; KCNQ1 inh: inactive; hERG protect: -8.5; KCNK9 block: inactive; KCNK3 inh: inactive

Results for Cc1csc2c(N3CCN(C(=S)Nc4ccc(C(F)(F)F)cc4)CC3)ncnc12 ?
Kir21 inh: 0.2; KCNQ1 act: inactive; KCNQ1 inh: 12*; hERG protect: -8.8; KCNK9 block: inactive; KCNK3 inh: inactive; KCNQ1 block val: 82.5*; CHO KCNQ1 ctr: 0.539; KCNQ2 inh: inactive; KCNQ1 KCNE1 spec: 178.0%*

Results for N#CC1(NC(=O)COc2ccccc2[N+](=O)[O-])CCCCC1 ?
Kir21 inh: 1.12; KCNQ1 act: inactive; KCNQ1 inh: inactive; hERG protect: -7.3; KCNK9 block: inactive; KCNK3 inh: inactive

How did Cc1ccc(N2C(=O)CN(Cc3ccccc3)C2=S)cc1C do in these assays?
Kir21 inh: 0.29; KCNQ1 act: inactive; KCNQ1 inh: inactive; hERG protect: -3.6; KCNK9 block: inactive; KCNK3 inh: inactive

What do the screens show for `CCOC(=O)c1ccc(N2CCN(c3ccccc3F)CC2)c(NC(=O)Nc2ccccc2)c1`?
Kir21 inh: 0.07; KCNQ1 act: inactive; KCNQ1 inh: 6*; hERG protect: -18.8; KCNK9 block: inactive; KCNK3 inh: inactive; KCNQ1 block val: 118.5*; CHO KCNQ1 ctr: 0.362*; KCNQ2 inh: 118.3%*; KCNQ1 KCNE1 spec: 138.0%*

Results for O=S(=O)(Nc1c(O)ccc2ccccc12)c1cccc2ccccc12 ?
Kir21 inh: 2.09; KCNQ1 act: inactive; KCNQ1 inh: 11*; hERG protect: -19.9; KCNK9 block: inactive; KCNK3 inh: inactive; KCNQ1 block val: 32.5*; CHO KCNQ1 ctr: 0.472; KCNQ2 inh: inactive; KCNQ1 KCNE1 spec: 90.5%*

What do the screens show for `O=C(/C=C/c1cccc([N+](=O)[O-])c1)NCCSCc1c(Cl)cccc1Cl`?
Kir21 inh: 0.27; KCNQ1 act: inactive; KCNQ1 inh: inactive; hERG protect: -11.1; KCNK9 block: inactive; KCNK3 inh: inactive

What do the screens show for `CCOCCCn1c(SCC(=O)Nc2ccc(NC(C)=O)cc2)nc2ccccc2c1=O`?
Kir21 inh: 0.02; KCNQ1 act: inactive; KCNQ1 inh: inactive; hERG protect: -2.3; KCNK9 block: inactive; KCNK3 inh: inactive

Assay outcomes: PubChem BioAssay, Johns Hopkins Ion Channel Center
